Screening results from PubChem BioAssay.
Sampled rows, rich in hits. Any-hit rate of the full collection: about 2.5%.
PGE2 EP2 inh: EP2 receptor (human) inhibition; P43116; AID 1422; C6 glioma cells expressing human EP2, cAMP TR-FRET; cells stimulated with saturating PGE2; inhibition, % at 25 µM; actives 0.52% (n = 260,000);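 active means percent inhibition above 40 after rounding to a whole number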;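 further: rat C6 glioma host cells with rolipram phosphodiesterase inhibitor present; the protocol text gives 20 µM as final concentration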
TbHK1 inh: T. brucei hexokinase 1 inhibition | recombinant TbHK1, G6PDH-coupled NADH A340 | inhibition, % at 10 µM | actives 0.11% (n = 220,000) | AID 1430;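 active means inhibition of 50% or more in the single-dose primary screen; inactive means inhibition below 50%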
PHOSPHO1 block: PHOSPHO1 (human) inhibition; AID 1565; inhibition, % at 13.3 µM; actives 1.1% (n = 290,000); recombinant PHOSPHO1, absorbance phosphatase assay; in the data active means inhibition above about 60%
PfG6PD inh: PfG6PD (Plasmodium falciparum) enzyme inhibition | PfGluPho enzyme, NADPH resazurin-diaphorase fluorescence | inhibition, % at 20 µM | actives 0.78% (n = 350,000) | AID 504690;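 active means inhibition reaching at least a set limit at 20 µM in the primary screen, cut at about 59% in these data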;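 further: 0% = DMSO wells with substrate and 100% = DMSO wells lacking glucose-6-phosphate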
HKDC1 inh: HKDC1 (human) hexokinase inhibition; AID 493160; recombinant HKDC1, G6PDH/diaphorase resazurin coupled fluorescence; inhibition, % at 20 µM; Q2TB90; actives 0.16% (n = 340,000);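 active means inhibition above about 35% when tested at 20 µM, limit read from the data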;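 further: plate controls were DMSO wells with enzyme for no effect and DMSO wells lacking enzyme for full effect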
Target sequence (Q2TB90 whole entry, looked up): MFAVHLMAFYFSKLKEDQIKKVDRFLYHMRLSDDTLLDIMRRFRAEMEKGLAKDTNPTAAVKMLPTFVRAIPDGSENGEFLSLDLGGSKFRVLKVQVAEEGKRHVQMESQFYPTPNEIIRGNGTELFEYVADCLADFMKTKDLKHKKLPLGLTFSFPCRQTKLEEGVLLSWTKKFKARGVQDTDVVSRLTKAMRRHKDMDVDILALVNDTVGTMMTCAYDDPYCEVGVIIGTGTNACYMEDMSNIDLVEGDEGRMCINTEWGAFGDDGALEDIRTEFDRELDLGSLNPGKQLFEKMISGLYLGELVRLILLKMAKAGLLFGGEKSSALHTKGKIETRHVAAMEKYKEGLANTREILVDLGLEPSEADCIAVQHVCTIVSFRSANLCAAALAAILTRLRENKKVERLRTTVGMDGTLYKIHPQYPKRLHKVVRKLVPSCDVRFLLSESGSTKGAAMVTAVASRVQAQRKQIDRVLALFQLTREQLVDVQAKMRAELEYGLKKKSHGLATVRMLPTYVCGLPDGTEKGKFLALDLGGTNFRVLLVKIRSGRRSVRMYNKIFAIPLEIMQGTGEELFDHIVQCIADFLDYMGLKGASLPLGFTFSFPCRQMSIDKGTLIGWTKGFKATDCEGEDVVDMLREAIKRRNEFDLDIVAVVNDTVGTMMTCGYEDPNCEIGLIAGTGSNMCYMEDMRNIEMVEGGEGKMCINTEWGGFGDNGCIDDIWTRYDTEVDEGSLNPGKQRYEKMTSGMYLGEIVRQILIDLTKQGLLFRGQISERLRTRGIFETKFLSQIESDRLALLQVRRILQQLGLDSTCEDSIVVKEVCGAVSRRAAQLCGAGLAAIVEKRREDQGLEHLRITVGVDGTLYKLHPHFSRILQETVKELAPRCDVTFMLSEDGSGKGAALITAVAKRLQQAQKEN
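System: Recombinant HKDC1 hexokinase | Amount: HKDC1 at 5 µg/mL | Reagent: Glucose with 1 mM ATP | Doses: Single 20 µM dose | Incubation: Reaction time 90 min, room temperature, protected from light | Signal: Coupled resazurin fluorescence, excitation 525 nm, emission 613 nm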
EP2 mod: modulates human prostaglandin E2 receptor EP2 signaling | actives 0.83% (n = 260,000) | P43116 | EP2-expressing cells, cAMP HTRF FRET, PGE2 co-stimulation | induction, % at 25 µM;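 active means compounds whose cAMP rise, as percent of the full-agonist control response, exceeds 60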;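 further: rat C6 glioma line stably carrying human EP2 under a CMV promoter; the protocol text gives 20 µM as final concentration; 100% = response of wells given 1 µM PGE2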
Numbers without * were called inactive; . = not tested or not shown; ! = not active in a repeat.

SMILES	PGE2 EP2 inh	TbHK1 inh	PHOSPHO1 block	PfG6PD inh	HKDC1 inh	EP2 mod
O=C(Nc1sc2c(c1C(=O)O)CCCC2)c1cccs1	8	6	23	35	6	-13
C[C@H]1C[C@@H]2[C@@H]3CCC4=CC(=O)C=C[C@@]4(C)[C@@]3(F)[C@H](O)C[C@@]2(C)[C@]1(O)C(=O)COP(=O)(O)O	42*	.	.	.	.	14
CCOC(=O)c1c(C)[nH]c(N=Nc2ccc(C)cc2C)c1C	10	-3	65*	10	2	24
CCC(C)(C)n1nnnc1C(c1cc2cc(C)cc(C)c2[nH]c1=O)N1CCCC(C)C1 (stereo not drawn)	10	.	.	.	.	86*
CCN1/C(=C/c2ccc3cc(OC)ccc3[n+]2CC)Sc2cc(C)ccc21	64*	.	.	.	.	-94
CCc1ccc2[nH]c(=O)c(C(c3nnnn3Cc3ccccc3)N3CCCc4ccccc43)cc2c1 (stereo not drawn)	15	.	.	.	.	66*
O=C(c1ccc2c(c1)OCCO2)N1C2CCC1CC(c1ccc(F)cc1)C2 (stereo not drawn)	9	.	.	.	.	-37
Cc1ccc(C)c2nc(SCC(=O)Nc3nccs3)c(C#N)cc12	26	.	.	.	.	70*
Cn1cccc1Cc1nnc(SCC(=O)NCc2ccccc2)n1-c1ccc(F)cc1	9	-14	11	24	-6	-2
COc1ccc(-c2cc(C)nc(SCc3cccc(C(=O)O)c3)n2)cc1	7	33	51	-18	-5	7
CC(O)CCC(=O)NNC1=CC(=O)CC(C)(C)C1 (stereo not drawn)	6	-5	64*	.	.	20
Cc1cc2cc(C(c3nnnn3C(C)(C)C)N3CCN(Cc4ccccc4)CC3)c(=O)[nH]c2cc1C (stereo not drawn)	91*	.	.	.	.	11
O=C(NCc1ccccc1Cl)c1ccc(Cn2cc(C(F)(F)F)ccc2=O)cc1	5	2	65*	-1	-5	12
Cc1cc(Cc2c(C)c(C)c(Cc3cc(C)cc(C(C)(C)C)c3O)c(C)c2C)c(O)c(C(C)(C)C)c1	55*	.	.	.	.	16
O=c1oc2cc(Oc3ccc(C(F)(F)F)cc3[N+](=O)[O-])ccc2c2c1CCC2	8	-5	4	0	-5	-14
Cc1ccc(Nc2nnc(SCC(=O)NCc3ccco3)s2)cc1	11	-7	74*	6	3	2
C[C@@]12CC[C@@H]3[C@H](CCC4=CC(=O)CC[C@]43C)[C@H]1CC[C@H]2C(=O)Cn1cnc2c(=S)nc[nH]c21	41*	.	.	.	.	11
O=C(C1CCCO1)N1CCN(Cc2c(O)ccc3ccccc23)CC1 (stereo not drawn)	14	-4	104*	15	15	-4
Cc1cc2c(cc1C)C(O)CC1(CCN(CC(O)c3cn(C)c4ccccc34)CC1)O2 (stereo not drawn)	6	.	.	.	.	-78
Cc1ccc(-n2nnnc2SCC(=O)Nc2cccc3ccccc23)cc1	12	.	.	.	.	-98
Cc1ccc(-c2c(C(=O)Nc3ccccc3)c(C)[nH]c(=S)c2C#N)o1	12	.	.	.	.	57
COc1ccc(NC(=S)NCCCCCC(=O)C[N+](=O)[O-])cc1	0	-5	77*	31	-11	-47
Cn1c(CSc2nc3ccccc3s2)n[nH]c1=S	14	-8	73*	17	-5	2
COc1ccc(C2=NN(CC(=O)Nc3ccccc3C)C(=O)CC2)cc1	4	-4	37	2	-4	-37
C=C(C)CSc1nc2c(c(=O)n(C)c(=O)n2C)n1Cc1ccccc1Cl	9	.	.	.	.	74*
SMILES	PGE2 EP2 inh	TbHK1 inh	PHOSPHO1 block	PfG6PD inh	HKDC1 inh	EP2 mod
Cc1nn(-c2ccc(S(=O)(=O)O)cc2)c(O)c1N=Nc1ccc(-c2ccc(N=Nc3ccc4c(S(=O)(=O)O)cc(S(=O)(=O)O)c(N)c4c3O)c(O)c2)cc1O.[Cu].[Cu]	54*	.	.	.	.	21
COc1cccc(Nc2nc(-c3sc(NC(=O)CC(C)C)nc3C)cs2)c1	15	-11	104*	19	1	20
Cc1cc2cc(C(c3nnnn3Cc3ccccc3)N3CCCC(C)C3)c(=O)[nH]c2cc1C (stereo not drawn)	15	.	.	.	.	19
Cc1[nH]c2ccccc2c1-c1cc(-c2cc(-c3c(C)[nH]c4ccccc34)on2)no1	47*	.	.	.	.	-23
COc1ccc(C2(CNC(=O)Cc3ccccc3)CCCC2)cc1OC	16	0	65*	-19	14	3
CN1CCN(c2oc(-c3ccccc3)nc2S(=O)(=O)c2ccc(Br)cc2)CC1	.	.	61*	16	-3	.
CC1(C)CC(=O)C(C(c2cccc(O)c2O)C2C(=O)CC(C)(C)CC2=O)C(=O)C1	41*	.	.	.	.	24
CCOC(=O)CSc1nc2ccc(C)cc2cc1CC	12	.	.	.	.	62*
Nc1ccc(C(=O)OCC(=O)N2c3ccccc3Sc3ccccc32)cc1[N+](=O)[O-]	5	-6	-2	-3	-3	34
CCOC(=O)CSc1nc2ccc(C)cc2cc1C#N	15	-6	17	14	14	12
Nc1nc2n(n1)C(c1cccc3ccccc13)CC(c1ccc(F)cc1)N2 (stereo not drawn)	16	.	.	.	.	-81
C#CCOc1ccc(CN2CCc3c(nc(N4CC(C)OC(C)C4)[nH]c3=O)C2)cc1OC (stereo not drawn)	9	.	.	.	.	-7
Cc1noc(C)c1CSc1nc2[nH]ncc2c(=O)n1-c1ccccc1	22	-1	-3	4	-8	31
Brc1cccc(C=Nc2cccc3ncccc23)c1	.	.	.	10	14	.
O=C(Nc1ccc(N2CCN(C(=O)c3ccccc3)CC2)c(Cl)c1)c1ccc(Br)o1	14	-6	18	34	7	-34
Clc1ccc(-c2cc3ccccc3nc2N2CCCC2)cc1	10	3	10	-16	-1	64*
CCc1cccc(CC)c1NC(=O)COC(=O)c1ccccc1-c1nc2ccccc2s1	0	2	178*	-9	1	5
O=C(Cc1cccs1)Nc1ccc2c(c1)OCCO2	6	.	.	.	.	-4
COC(=O)CSc1nnc(CNc2ccc(C)cc2)n1C	5	.	.	.	.	-8
Cn1c(COc2ccc(F)cc2)nnc1SCC(=O)NC1CC1	.	.	41	8	-8	.
CCNC(=O)C1CCCN(S(=O)(=O)c2ccc(F)cc2)C1 (stereo not drawn)	11	.	.	.	.	3
Cc1nn(Cn2nnc3ccccc32)c(=O)c2cc3sccc3n12	.	.	.	.	.	6
CCC(c1nnnn1C(C)(C)C)N(Cc1ccccc1)Cc1cc2cc(C)c(C)cc2[nH]c1=O (stereo not drawn)	16	.	.	.	.	25
CC(=O)NC1Sc2ccccc2N=C1c1ccccc1 (stereo not drawn)	8	-5	-23	63*	-6	-14
COc1ccc(-n2c(SC3CCOC3=O)nc3ccccc3c2=O)cc1OC (stereo not drawn)	7	-20	66*	7	8	20
COc1ccc(N)c2c1C(=O)c1ccccc1C2=O	17	3	3	-3	-2	-19
COC(=O)[C@@H](NC(=O)c1ccc(OC2CCN(Cc3ccccn3)CC2)cc1)C(C)C	7	-4	60*	-8	-9	-11
Cc1ccc2[nH]c3c(c2c1)CN(C(=O)CN1CCCc2ccccc21)CC3	20	-2	70*	25	14	-33
CCCCOC(=O)CNc1n[nH]c(=S)[nH]c1=O	114*	-21	24	2	-7	-32
O=C(O)CCCCCN=C1NC(=O)CC(=O)N1	4	.	.	.	.	16
